Assay outcomes (PubChem)
procasp7 counter – counter-screen for procaspase-3 activators: activators of human procaspase-7. P55210. recombinant procaspase-7, Ac-DEVD-pNA absorbance 405 nm; D23A/D198A/D206A triple mutant, cannot self-cleave; scale: DMSO 0, 5 µM enzyme 100. activation, % at 8.5 µM. 0.093% of 330,000 active. AID 463210;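 active means percent activation above the screen-wide mean plus 3 SD, cut at about 25% in these data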
Target sequence (P55210 whole entry D23A/D198A/D206A): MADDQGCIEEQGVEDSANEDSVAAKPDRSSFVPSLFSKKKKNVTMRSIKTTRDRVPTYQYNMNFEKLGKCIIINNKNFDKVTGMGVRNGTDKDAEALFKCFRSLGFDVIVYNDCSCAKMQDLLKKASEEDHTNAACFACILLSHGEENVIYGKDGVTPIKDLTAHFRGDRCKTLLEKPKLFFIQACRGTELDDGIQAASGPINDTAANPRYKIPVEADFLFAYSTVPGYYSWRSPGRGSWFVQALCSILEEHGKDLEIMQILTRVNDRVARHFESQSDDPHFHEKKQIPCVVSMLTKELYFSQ
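Assay system: Uncleavable procaspase-7 mutant enzyme / Input: 2 µM procaspase-7 mutant as dispensed / Dosing: single nominal 8.5 µM compound dose, 0.8% DMSO final / Timing: 1 h enzyme–compound preincubation and 2 h substrate reaction, both 25 °C / Detection: p-Nitroaniline absorbance at 405 nm, read at 0 and 120 min / Replication: singlicate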
Tb MetRS inh – blocks T. brucei methionyl-tRNA synthetase activity | purified T. brucei MetRS, ATP depletion, Kinase-Glo luminescence | inhibition, % at 11.9 µM | 0.4% of 360,000 active;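 active means inhibition above a per-plate cutoff of the control wells' mean inhibition plus 3 SD, cut at about 5.5% in these data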
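Material: parasite MetRS enzyme / Replication: singlicate, one well per compound / Signal: luminescence of leftover ATP / Schedule: 2 h aminoacylation at 25 °C after 15 min preincubation / Medium: HEPES-MgCl2-KCl buffer plus DTT, spermine, BSA, pyrophosphatase / Doses: 11.9 µM single point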
procasp3 activ – activates human procaspase-3; recombinant procaspase-3 D3A, Ac-DEVD-pNA absorbance 405 nm; activation, % at 8.5 µM; 0.11% of 330,000 active;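 active means activation above the mean of all tested compounds plus 3 SD, cut at about 21% in these data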
Target sequence (P42574 whole entry D9A/D28A/D175A): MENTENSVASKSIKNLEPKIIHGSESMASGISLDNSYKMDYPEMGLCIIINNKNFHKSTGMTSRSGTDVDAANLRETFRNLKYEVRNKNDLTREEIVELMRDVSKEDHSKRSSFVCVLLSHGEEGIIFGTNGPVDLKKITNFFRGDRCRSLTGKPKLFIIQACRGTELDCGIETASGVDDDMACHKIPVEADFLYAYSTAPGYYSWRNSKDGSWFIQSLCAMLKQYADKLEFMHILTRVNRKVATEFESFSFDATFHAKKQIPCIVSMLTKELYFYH
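Test system: Procaspase-3 D3A mutant, all three cleavage aspartates alanine | Dosing: Single dose, 8.5 µM nominal compound, 0.8% DMSO | Schedule: 1 h preincubation, 2 h reaction | Technique: 405 nm absorbance of p-nitroaniline, reads at 0 and 120 min | Repeats: One well per compound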
bovine MsrA act – activates bovine MsrA enzyme | purified bovine MsrA, absorbance read-out | activation, % at 10.6 µM | 0.3% of 360,000 active; in the data active means activation above about 7.5%
MsrA inhibitor – bovine MsrA inhibition. inhibition, % at 15.5 µM. 0.75% of 360,000 active. purified bovine MsrA, absorbance read-out
TbMetRS confirm – Trypanosoma brucei MetRS inhibition confirmed. shares compounds with Tb MetRS inh. T. brucei MetRS enzyme, luminescence (ATP depletion). inhibition, % at 11.9 µM. 93% of 1,400 active. AID 624412; in the data active means inhibition above about 7%
Jurkat tox – kills Jurkat cells in T. brucei MetRS counterscreen; Jurkat cells viability, ATP luminescence; AID 624413; inhibition, % at 8.3 µM; shares compounds with Tb MetRS inh; 12% of 1,400 active; in the data active means inhibition above about 15%
TbMetRS FP orth – orthogonal test for Trypanosoma brucei MetRS inhibitors. shares compounds with Tb MetRS inh. purified T. brucei MetRS, fluorescence polarization. inhibition, % at 11.9 µM. 44% of 1,400 active. AID 651607; in the data active means inhibition above about 17%
MsrA inh confirm – bovine MsrA inhibition, confirmed | purified bovine MsrA, absorbance read-out | shares compounds with MsrA inhibitor | inhibition, % at 15.5 µM | AID 651822 | 41% of 2,300 active;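 further: coupled to thioredoxin reductase with NADPH and selenocystamine and DMSO as substrate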
Hits are given with their value; – = inactive; · = not tested or not shown. Rows were chosen to be rich in hits. Some 1.5% of all compounds tested hit in one or more screens of this group. Unless noted, no stated cut-off is given here; in the data, active means inhibition above about 4.5%; inactive means the rest.

SMILES	procasp7 counter	Tb MetRS inh	procasp3 activ	bovine MsrA act	MsrA inhibitor	MsrA inh confirm	others
CCOc1ncccc1C(=O)Nc1ccc2c(c1)OCO2	–	–	–	–	5.0	–
NC(=O)[C@@H]1CCCN1C(=O)[C@H]1O[C@@H](n2ccc(N)nc2=O)[C@H](O)[C@@H]1O	·	·	·	·	–	·
CCOC(=O)c1cccc(-n2cccc2/C=C2\NC(=O)N(CC(=O)O)C2=O)c1	–	–	–	–	5.0	–
NC(=O)c1c(N)[nH]c(C(=O)c2ccccc2)c1-c1ccc(Cl)cc1Cl	·	·	·	·	–	·
O=Cc1cc([N+](=O)[O-])ccc1N1CCOCC1	–	–	–	–	–	·
Cc1nnc(Nc2ccccn2)c2ccccc12	–	–	–	–	5.5	–
Cc1cc(Br)cn2c(Cc3ccsc3)c(-c3ccc(Cl)cc3)nc12	·	–	·	–	·	·
COc1cc(-c2nc3ccccn3c2/N=C/c2ccccc2)ccc1O	–	–	–	–	–	·
COc1cc(N2CCCC2)ccc1C=O	–	–	–	–	6.8	–
COc1ccc(/C=C2\SC(N)=NC2=O)cc1	·	–	·	–	4.8	5.0
Cc1ccc(-c2cc(C(F)F)nc(N3CCOCC3)n2)cc1	–	–	–	–	11	9.7
Cc1ccsc1/C=N/n1c(C2CCCCC2)n[nH]c1=S	–	–	–	–	11	6.1
Cc1cc(/C=C(/C#N)c2nc3ccccc3[nH]2)c(C)n1-c1cc(C(=O)O)cc(C(=O)O)c1	·	5.8	·	–	4.9	–	TbMetRS confirm=37.3;Jurkat tox=–;TbMetRS FP orth=–
C/C(=N\NC(=O)c1ccc(CSc2nncn2C)cc1)c1cccs1	–	–	–	–	–	·
O=c1c(Cc2ccc(Cl)cc2Cl)c(O)ccn1Cc1ccc(Cl)cc1	–	5.9	–	–	–	·	TbMetRS confirm=16;Jurkat tox=–;TbMetRS FP orth=–
O=Cc1cn(-c2ccccc2)nc1-c1ccc2c(c1)OCCO2	–	–	–	–	16.8	12.4
CCOC(=O)CN1C(=O)N(c2ccc(OC)cc2)[C@H]2CC3c4ccccc4C[C@]3(C)[C@@H](C(=O)N(C)C3CCCCC3)C[C@H]21 (some centres undefined)	·	·	·	·	–	·
O=C(NCc1ccco1)/C(=C\C=C\c1ccccc1)NC(=O)c1ccccc1Br	–	–	–	–	5.0	–
CSc1nnc(NC(=O)c2ccc3c(c2)OCO3)s1	–	–	–	–	–	·
O=C(NCC1CCCO1)c1nn2c(c1Cl)NC(c1ccc(F)cc1)CC2C(F)(F)F (centres undefined)	–	–	–	–	–	·
Cc1[nH]nc2c1C(c1cccc(C(F)(F)F)c1)N(Cc1ccccc1)C2=O (centres undefined)	·	·	·	·	–	·
Cc1c(NS(=O)(=O)c2cc(C(=O)NCc3cccc(Cl)c3)ccc2Cl)c(=O)n(-c2ccccc2)n1C	·	11	·	–	–	·	TbMetRS confirm=34;Jurkat tox=–;TbMetRS FP orth=24
O=C(Nc1ccc2cn[nH]c2c1)c1c(Cl)cccc1Cl	–	–	–	–	–	·
O=C(NC1CCCCC1)c1ccc(-n2cncn2)c([N+](=O)[O-])c1	–	24	–	–	–	·	TbMetRS confirm=51;Jurkat tox=–;TbMetRS FP orth=28
COC(=O)c1cc2c(c3c4cc(F)ccc4n(S(=O)(=O)c4ccc(OC)cc4)c13)C(=O)N(C)C2	·	·	·	·	–	·
SMILES	procasp7 counter	Tb MetRS inh	procasp3 activ	bovine MsrA act	MsrA inhibitor	MsrA inh confirm	others
COc1ccc(CNc2ncnc3c2[nH]c2ccccc23)cc1	–	88	–	–	–	·	TbMetRS confirm=94;Jurkat tox=24;TbMetRS FP orth=73
CCOc1ccc2[nH]c3c(NCCCOC)ncnc3c2c1	·	–	·	–	–	·
O=C(NCc1ccco1)/C(=C/C=C/c1ccccc1)NC(=O)c1ccco1	–	–	–	–	4.9	–
COC(=O)[C@]12C[C@H](CC(=O)NCCCN3CCCC3=O)C(=O)N(CCC3=CCCCC3)C1=C[C@H](C(C)(C)C)O[C@@H]2C	·	·	·	·	–	·
Cc1ccc2nc(-c3ccc(N)cc3)sc2c1	–	–	–	–	–	·
Cc1ccnc(NS(=O)(=O)c2ccc(NC(=O)/C=C/c3cccs3)cc2)n1	–	–	–	–	5.9	–
Cc1ccc(NC(=O)CN2C(=O)NC(C)(C3CC3)C2=O)c([N+](=O)[O-])c1 (centres undefined)	–	–	–	–	9.4	6.0
O=C(NCc1nc2ccccc2[nH]1)C1=C[C@H](c2csc3ccccc23)C[C@H](OCc2ccc(CO)cc2)O1	–	58.4	–	–	–	·	TbMetRS confirm=93.1;Jurkat tox=–;TbMetRS FP orth=62.0
O=C(NCCCNc1ccc(C(F)(F)F)cc1[N+](=O)[O-])c1ccc(Cl)cc1	–	–	–	–	–	·
CCN1C(C(=O)Nc2cc(C)on2)=C(O)c2ccccc2S1(=O)=O	–	–	–	–	5.1	–
O=C(C[C@H]1C(=O)N(Cc2ccccc2)C[C@@H]1Cc1ccccc1)Nc1ccc(Br)cc1	·	10.3	·	–	–	·	TbMetRS confirm=29.7;Jurkat tox=–;TbMetRS FP orth=–
O=C(O)c1cccc(Cn2c(Cl)c(/C=N/NC(=O)c3cc4ccccc4cc3O)sc2=O)c1	–	5.7	–	–	4.9	5.6	TbMetRS confirm=17.8;Jurkat tox=–;TbMetRS FP orth=33.9
CC(C)NC(=O)C1(C)CSCC(=O)N1CCOc1ccccc1 (centres undefined)	·	–	·	·	–	·
Oc1oc(-c2ccccc2)nc1C=Nc1cccc2ccccc12	–	–	–	–	–	·
CC(=O)Oc1ccc2c(=O)c(/C=N/c3cc(=O)[nH]c(=S)[nH]3)coc2c1	–	8.0	–	–	5.5	–	TbMetRS confirm=13.4;Jurkat tox=–;TbMetRS FP orth=–
Cc1ccsc1/C=N/NC(=O)C(=O)NCC(C)C	–	–	–	–	5.6	–
COCCn1c(C)cc(C(=O)COc2nc3ccccc3nc2C)c1C	–	–	–	–	4.8	–
CN(C(=O)C(C)(C)C)[C@H]1C[C@H]2c3[nH]c4ccccc4c3CCN2C(=O)[C@H]1CO	·	–	·	–	–	·
FC(F)(F)c1cc(Oc2ccc(Cl)cc2)nc(-c2ccccn2)n1	–	–	–	–	–	·
N#C/C(=C\Nc1ccccc1O)c1nc2ccccc2o1	–	–	–	–	9.7	7.7
COc1ccc(C(=O)N/N=C/C(Br)=C/c2ccccc2)cc1	–	–	–	–	–	·
Oc1oc(-c2ccccc2)nc1C=NCc1ccncc1	–	–	–	–	5.9	–
Cc1cc(C)nc(Nc2ncc(O)n2-c2ccc(C)c(Cl)c2)n1	–	–	–	–	9.1	5.4
CCCc1cc(=O)oc2c3c(cc(OCC(=O)N4CCC(C(=O)O)CC4)c12)OC(C)(C)CC3	·	–	·	–	5.0	–
